According to ChEMBL document CHEMBL1821586, “Identification and biological activities of new taccalonolide microtubule stabilizers” (J Med Chem, 2011):
Active and inactive are the calls of the source. The calls are words filed in the database; no cut-off is given here.

Legend:
[1] = system: HeLa; experiment: Induction of interphase microtubule bundling in human HeLa cells at 0.5 uM after 18 hrs by indirect immunofluorescence analysis; assay type: cell-based
[2] = system: Mus musculus; experiment: Toxicity in B6C3F1 mouse allografted with mouse 16/C cells assessed as mean body weight loss at 73.5 mg/kg, iv (reference value: -2.2%); assay type: organism-based; parameters: dose 73.5 mg/kg, route intravenous; settings: in vivo
[3] = system: HeLa; experiment: Inhibition of beta tubulin in human HeLa cells assessed asultiple abnormal mitotic spindle formation at 12 nM after 18 hrs by immunofluorescence analysis; assay type: cell-based
[4] = Antitumor activity against mouse 16/C cells allografted in mouse B6C3F1 assessed as decrease in tumor mass at 73.5 mg/kg, iv; assay type: functional
Procedure, shortened: (§1)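 Female B6C3F1 mice (mean 19.3 ± 1.0 g) carried bilateral s.c. Mammary 16/C tumor fragments implanted day 0, 5 mice/group. […] All were given IV in 0.2 ml. Tumor mass = L×W²/2, measured 2–3 times weekly. %T/C = treated/control median mass, zeros included, taken when control tumors reach ~700–1200 mg.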

[5] = Antitumor activity against mouse 16/C cells allografted in mouse B6C3F1 assessed as delay in tumor growth at 73.5 mg/kg, iv relative to control; assay type: functional
Procedure, shortened: (§2)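 Mammary 16/C fragments implanted s.c. bilaterally in female B6C3F1 mice on day 0, 5 mice/group, IV dosing in 0.2 ml. Tumors measured 2–3 times weekly. T-C = median days for treated vs control tumors to reach 1000 mg. Gross log cell kill = (T-C)/3.32×Td, with Td the doubling time from a log-linear fit of control tumor growth.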

[6] = Antitumor activity against mouse 16/C cells allografted in mouse B6C3F1 assessed as gross log cell killing at 73.5 mg/kg, iv relative to control; assay type: functional
[7] = system: HeLa; experiment: Cell cycle arrest in human HeLa cells assessed as accumulation of cells at G2/M phase at 12 nM after 18 hrs by flow cytometric analysis; assay type: functional, cell-based
Procedure, shortened: (§3)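 DNA stained with propidium iodide (Krishan's reagent); DNA content measured by flow cytometry and plotted as PI intensity vs events.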

[8] = system: HeLa; experiment: Cell cycle arrest in human HeLa cells assessed as accumulation of cells at G2/M phase at 0.32 uM after 18 hrs by flow cytometric analysis; assay type: functional, cell-based; procedure, shortened: as §3
[9] = system: HeLa; experiment: Antiproliferative activity against human HeLa cells after 48 hrs by SRB assay; assay type: functional, cell-based
Procedure, shortened: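 HeLa cells grown in BME with 10% FBS and 50 µg/ml gentamicin, drug-treated 48 h, proliferation read by SRB assay.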

[10] = system: HeLa; experiment: Inhibition of beta tubulin in human HeLa cells assessed asultiple abnormal mitotic spindle formation at 0.32 uM after 18 hrs by immunofluorescence analysis; assay type: cell-based
[11] = system: HeLa; experiment: Induction of interphase microtubule bundling in human HeLa cells at 0.32 uM after 18 hrs by indirect immunofluorescence; assay type: cell-based
[12] = system: HeLa; experiment: Cell cycle arrest in human HeLa cells assessed as accumulation of cells at G2/M phase at 13.5 uM after 18 hrs by flow cytometric analysis; assay type: functional, cell-based; procedure, shortened: as §3
[13] = system: HeLa; experiment: Induction of interphase microtubule bundling in human HeLa cells at 13.5 uM after 18 hrs by indirect immunofluorescence; assay type: cell-based
[14] = system: HeLa; experiment: Inhibition of beta tubulin in human HeLa cells assessed asultiple abnormal mitotic spindle formation at 13.5 uM after 18 hrs by immunofluorescence analysis; assay type: cell-based
[15] = system: HeLa; experiment: Inhibition of beta tubulin in human HeLa cells assessed asultiple abnormal mitotic spindle formation at 0.8 uM after 18 hrs by immunofluorescence analysis; assay type: cell-based
[16] = system: HeLa; experiment: Cell cycle arrest in human HeLa cells assessed as accumulation of cells at G2/M phase at 0.8 uM after 18 hrs by flow cytometric analysis; assay type: functional, cell-based
[17] = system: HeLa; experiment: Induction of interphase microtubule bundling in human HeLa cells at 0.8 uM after 18 hrs by indirect immunofluorescence analysis; assay type: cell-based
[18] = Toxicity in B6C3F1 mouse allografted with mouse 16/C cells assessed as lethality at 54 mg/kg, iv administered on days 1,4,6, 8, 9, 10 and 11 measured after 12 days relative to control; assay type: organism-based; parameters: dose 54 mg/kg, route intravenous; settings: in vivo, read-out: Activity
Procedure, shortened: (§4)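 Female B6C3F1 mice, 5 per group, bore bilateral s.c. Mammary 16/C fragments. Taccalonolides in DMSO:Cremophor diluted with water were given i.v. on days 1, 4, 6 plus a later dose (A, N) or days 8, 9, 11 (E). Mice were weighed and observed daily, and lethality was recorded per group.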

[19] = system: HeLa; experiment: Cell cycle arrest in human HeLa cells assessed as accumulation of cells at G2/M phase at 2.5 uM after 18 hrs by flow cytometric analysis; assay type: functional, cell-based; procedure, shortened: as §3
[20] = Antitumor activity against mouse 16/C cells allografted in mouse B6C3F1 assessed as decrease in tumor mass at 54 mg/kg, iv administered on days 1,4,6, 8, 9, 10 and 11 relative to control; assay type: functional; procedure, shortened: as §1
[21] = Antitumor activity against mouse 16/C cells allografted in mouse B6C3F1 assessed as decrease in tumor mass at 90 mg/kg, iv administered on days 1,4,6, 8, 9, 10 and 11 relative to control; assay type: functional; procedure, shortened: as §1
[22] = system: HeLa; experiment: Inhibition of beta tubulin in human HeLa cells assessed asultiple abnormal mitotic spindle formation at 2.5 uM after 18 hrs by immunofluorescence analysis; assay type: cell-based
[23] = Antitumor activity against mouse 16/C cells allografted in mouse B6C3F1 assessed as delay in tumor growth at 54 mg/kg, iv administered on days 1,4,6, 8, 9, 10 and 11 relative to control; assay type: functional; procedure, shortened: as §2
[24] = system: Mus musculus; experiment: Toxicity in B6C3F1 mouse allografted with mouse 16/C cells assessed as mean body weight loss at 54 mg/kg, iv administered on days 1,4,6, 8, 9, 10 and 11 (reference value: -2.2%); assay type: organism-based; parameters: dose 54 mg/kg, route intravenous; settings: in vivo
[25] = Antitumor activity against mouse 16/C cells allografted in mouse B6C3F1 assessed as gross log cell killing at 54 mg/kg, iv administered on days 1,4,6, 8, 9, 10 and 11 relative to control; assay type: functional
Procedure, shortened: (§5)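 Mammary 16/C tumor fragments implanted bilaterally s.c. in female B6C3F1 mice on day 0, 5 mice/group. Taccalonolides in 50% DMSO:50% Cremophor stock, diluted with sterile water, given i.v. in 0.2 ml on days 1, 4, 6, plus one dose 2–3 days later (A, N) or further doses days 8, 9, 11 (E). Tumor mass = length × width²/2, measured 2–3 times weekly. Gross log cell kill = (T-C)/3.32 × Td, with T-C the days to 1000 mg.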

[26] = system: Mus musculus; experiment: Toxicity in B6C3F1 mouse allografted with mouse 16/C cells assessed as mean body weight loss at 90 mg/kg, iv administered on days 1,4,6, 8, 9, 10 and 11 (reference value: -2.2%); assay type: organism-based; parameters: dose 90 mg/kg, route intravenous; settings: in vivo
[27] = system: HeLa; experiment: Induction of interphase microtubule bundling in human HeLa cells at 2.5 uM after 18 hrs by indirect immunofluorescence analysis; assay type: cell-based
[28] = Antitumor activity against mouse 16/C cells allografted in mouse B6C3F1 assessed as delay in tumor growth at 90 mg/kg, iv administered on days 1,4,6, 8, 9, 10 and 11 relative to control; assay type: functional; procedure, shortened: as §2
[29] = Antitumor activity against mouse 16/C cells allografted in mouse B6C3F1 assessed as gross log cell killing at 90 mg/kg, iv administered on days 1,4,6, 8, 9, 10 and 11 relative to control; assay type: functional; procedure, shortened: as §5
[30] = Toxicity in B6C3F1 mouse allografted with mouse 16/C cells assessed as lethality at 90 mg/kg, iv administered on days 1,4,6, 8, 9, 10 and 11 measured after 12 days relative to control; assay type: organism-based; parameters: dose 90 mg/kg, route intravenous; settings: in vivo, read-out: Activity; procedure, shortened: as §4
[31] = system: HeLa; experiment: Cell cycle arrest in human HeLa cells assessed as accumulation of cells at G2/M phase at 111 uM after 18 hrs by flow cytometric analysis; assay type: functional, cell-based; procedure, shortened: as §3
[32] = system: HeLa; experiment: Inhibition of beta tubulin in human HeLa cells assessed asultiple abnormal mitotic spindle formation at 57 uM after 18 hrs by immunofluorescence analysis; assay type: cell-based
[33] = system: HeLa; experiment: Induction of interphase microtubule bundling in human HeLa cells at 57 uM after 18 hrs by indirect immunofluorescence; assay type: cell-based
[34] = system: HeLa; experiment: Induction of interphase microtubule bundling in human HeLa cells at 3.5 uM after 18 hrs by indirect immunofluorescence analysis; assay type: cell-based
[35] = system: HeLa; experiment: Cell cycle arrest in human HeLa cells assessed as accumulation of cells at G2/M phase at 3.5 uM after 18 hrs by flow cytometric analysis; assay type: functional, cell-based; procedure, shortened: as §3
[36] = system: HeLa; experiment: Inhibition of beta tubulin in human HeLa cells assessed asultiple abnormal mitotic spindle formation at 3.5 uM after 18 hrs by immunofluorescence analysis; assay type: cell-based
[37] = system: HeLa; experiment: Inhibition of beta tubulin in human HeLa cells assessed asultiple abnormal mitotic spindle formation at 0.6 uM after 18 hrs by immunofluorescence analysis; assay type: cell-based
[38] = system: HeLa; experiment: Induction of interphase microtubule bundling in human HeLa cells at 0.6 uM after 18 hrs by indirect immunofluorescence; assay type: cell-based
[39] = system: HeLa; experiment: Cell cycle arrest in human HeLa cells assessed as accumulation of cells at G2/M phase at 0.6 uM after 18 hrs by flow cytometric analysis; assay type: functional, cell-based; procedure, shortened: as §3

CC(=O)O[C@H]1C(=O)[C@@]2(C)[C@H]([C@H](OC(=O)c3ccccc3)[C@]3(O)C[C@H](OC(=O)[C@H](O)[C@@H](NC(=O)c4ccccc4)c4ccccc4)C(C)=C1C3(C)C)[C@]1(OC(C)=O)CO[C@@H]1C[C@@H]2O [PACLITAXEL]
Activity [1]: Active | Activity [2]: -6.3% | inhibition [3]: Active | T/C [4]: 0% | Time [5]: 19 days | LCK [6]: 4.8 | Activity [7]: Active

CC(=O)O[C@@H]1[C@H]2[C@H]3[C@H]([C@H](OC(C)=O)[C@H](OC(C)=O)[C@]2(C)[C@@H]2[C@@H]1[C@]1(C)C(=C[C@H]2C)OC(=O)[C@@]1(C)O)[C@@]1(C)[C@@H](OC(C)=O)[C@H]2O[C@H]2C[C@]1(O)C(=O)[C@@H]3OC(C)=O [TACCALONOLIDE AA]
Activity [8]: Active | IC50 [9]: 32.3 nM | inhibition [10]: Active | Activity [11]: Active

CC(=O)O[C@H]1[C@H]2[C@H]([C@@H]3[C@@H](O)[C@@H]4[C@H]([C@H](C)C=C5OC(=O)[C@@](C)(O)[C@@]54C)[C@@]3(C)[C@H]1OC(C)=O)[C@@H](O)C(=O)[C@@]1(O)C[C@@H]3O[C@@H]3[C@H](OC(C)=O)[C@]21C [TACCALONOLIDE AB]
Activity [12]: Active | Activity [13]: Active | IC50 [9]: 2770 nM | inhibition [14]: Active

CC(=O)O[C@H]1[C@H]2[C@H]([C@@H]3[C@@H](O)[C@@H]4[C@H]([C@H](C)C=C5OC(=O)[C@@](C)(O)[C@@]54C)[C@@]3(C)[C@H]1OC(C)=O)[C@@H](O)C(=O)[C@H]1C[C@@H]3O[C@@H]3[C@H](OC(C)=O)[C@]21C [TACCALONOLIDE B]
inhibition [15]: Active | Activity [16]: Active | IC50 [9]: 190 nM | Activity [17]: Active

CC(=O)O[C@@H]1[C@H]2[C@@H]3[C@@H](O)C(=O)[C@H]4C[C@@H]5O[C@@H]5[C@H](OC(C)=O)[C@]4(C)[C@H]3C[C@H](OC(C)=O)[C@]2(C)[C@@H]2[C@@H]1[C@]1(C)C(=C[C@H]2C)OC(=O)[C@@]1(C)O [TACCALONOLIDE E]
mortality at 288 h [18]: 0% | Activity [19]: Active | T/C [20]: 81% | T/C [21]: 17% | inhibition [22]: Active | Time [23]: 1 days | Activity [24]: -2% | LCK [25]: 0.25 | Activity [26]: -4.1% | IC50 [9]: 644 nM | Activity [27]: Active | Time [28]: 5 days | LCK [29]: 1.25 | mortality at 288 h [30]: 0%

CC(=O)O[C@@H]1[C@H]2[C@@H]3[C@@H](OC(C)=O)C(=O)[C@@]4(O)C[C@@H]5O[C@@H]5[C@H](OC(C)=O)[C@]4(C)[C@H]3C[C@H](OC(C)=O)[C@]2(C)[C@@H]2[C@@H]1[C@]1(C)C(=C[C@H]2C)OC(=O)[C@@]1(C)O [TACCALONOLIDE R]
Activity [31]: Active | inhibition [32]: Active | Activity [33]: Active | IC50 [9]: 13100 nM

CC(=O)O[C@@H]1[C@H]2[C@@H]3[C@@H](OC(C)=O)C(=O)[C@@]4(O)C[C@@H]5O[C@@H]5[C@H](OC(=O)CC(C)C)[C@]4(C)[C@H]3C[C@H](OC(C)=O)[C@]2(C)[C@@H]2[C@@H]1[C@]1(C)C(=C[C@H]2C)OC(=O)[C@@]1(C)O [TACCALONOLIDE T]
Activity [34]: Active | Activity [35]: Active | IC50 [9]: 335 nM | inhibition [36]: Active

CC(=O)O[C@@H]1[C@H]2[C@H]3[C@H]([C@H](OC(C)=O)[C@H](OC(C)=O)[C@]2(C)[C@@H]2[C@@H]1[C@]1(C)C(=C[C@H]2C)OC(=O)[C@@]1(C)O)[C@@]1(C)[C@@H](OC(C)=O)[C@H]2O[C@H]2C[C@]1(O)C(=O)[C@@H]3O [TACCALONOLIDE Z]
inhibition [37]: Active | Activity [38]: Active | Activity [39]: Active | IC50 [9]: 120 nM
